Source: PubChem BioAssay (Broad Institute)
In the library only some 3.1% were active in any assay of this set; here they are far more common.
PolyA inhibitor: polyadenylation inhibitors in yeast reporter cells, primary screen, luminescence, S. cerevisiae. S. cerevisiae SKY197-pL101 polyadenylation reporter, beta-gal luminescence; efflux-impaired pdr1/pdr3 knockout yeast; score 100 = 6 SD above DMSO. activity score, % at 12 µM. 300,000 tested, 0.02% active. AID 1875, 2009;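 active means lowest replicate activity score at least 50, where 100 means six control SD above control mean; inconclusive means lowest score under 50 but half or more replicates reach 50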;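 further: yeast exposed to compound for 9 h at 30 °C; higher score means more reporter readthrough which indicates perturbed polyadenylation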
CSC inhib: cancer stem cell viability inhibitors, primary screen, luminescence; cancer stem cell-like cells viability; inhibition, % at 7.5 µM; 300,000 tested, 1.1% active; in the data active means inhibition above about 75%; inconclusive means no clear call, values can overlap the other calls; tested in HMLE shEcad cells
Calb FLC: C. albicans growth inhibition with fluconazole, primary screen, CaCi-2 strain, Alamar Blue fluorescence; 300,000 tested, 0.57% active; growth inhibition, % (test concentration not listed); C. albicans CaCi-2 (fluconazole-resistant clinical isolate) + fluconazole, 48 h;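 active means growth inhibition above about 58% in most replicates, limit read from the data, passing the limit was not always enough; inconclusive means exactly half the replicates above a set limit; inactive means most replicates below a set limit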;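 further: all wells also contain fluconazole at 8 µg/ml as a sub-toxic cotreatment; 0% = median of DMSO wells and 100% = median of geldanamycin control wells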
Beta cell apopt: inhibitors of cytokine-induced beta cell apoptosis, primary screen, luminescence; INS-1E cytokine-induced death, ATP luminescence, 48 h; percent of positive-control rescue, neutral wells zero; protection from apoptosis, % (test concentration not listed); 300,000 tested, 0.8% active;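 active means Every replicate reaches about 75%, or at least half do and their mean reaches it too, limit read from the data; inconclusive means At least half of replicates reach the limit but their mean does not; inactive means Under half of replicates reach the limit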;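 further: 0% = cytokine-treated negative control wells and 100% = positive control rescue; higher means more ATP so stronger rescue from cytokine killing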
HIF activator: HIF pathway transcriptional activators, primary screen, cell-based, U2OS HRE-luciferase, luminescence. activation, % at 7.5 µM (by protocol). U2OS HRE-luciferase reporter; normalized: DMSO 0%, desferrioxamine 100%. AID 1910, 2009. 300,000 tested, 0.32% active;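 active means mean activation of at least 10% of the iron chelator positive control signal, with at least half of replicates also reaching 10%; inconclusive means mean and replicate majority disagree about reaching 10%; inactive means mean and most replicates under 10%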
T cruzi repl: inhibitors of intracellular T. cruzi growth, primary screen, luminescence, NIH3T3 host cells; inhibition, % (test concentration not listed); 300,000 tested, 1.4% active; AID 1885, 2009; T. cruzi beta-gal in NIH3T3, 90 h;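 active means mean inhibition across valid replicates above about 55%, limit read from the data; inconclusive means mean below that limit but half or more replicates reach it; inactive means mean below it, under half of replicates reach it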;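 further: signal also drops with host cell toxicity which is not excluded here; 0% = plate median of DMSO wells and 100% = zero luminescence signal; higher percent means less beta-gal luminescence so fewer parasites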
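System – NIH/3T3 host cells with β-galactosidase reporter T. cruzi · Doses – single 50 nL compound addition per well in DMSO · Reagent – 5000 T. cruzi trypomastigotes/well · Medium – Low-serum DMEM with 2% FBS · Timing – ≥90 h infection period, 3 h prior cell attachment · Evaluation – parasite load inhibition, % · Technique – GalScreen luminescence, 60 min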
The depositor's hits bear a star; ? = inconclusive; · = no result shown.

SMILES	PolyA inhibitor	CSC inhib	Calb FLC	Beta cell apopt	HIF activator	T cruzi repl
COc1ccc(OC)c2c1C(=O)C(Cl)=C(Cl)C2=O	-56	96*	-3	114*	-6	11
CCCC[n+]1c2ccccc2cc2ccccc21	-31	40	93*	48	-24	68*
CCOC(=O)c1[nH]ncc1CN1CCCC(C(=O)c2cccc(OC(C)C)c2)C1 (stereo not drawn)	0	-13	3	-2	0	27
c1csc(C(c2nnnn2C2CCCCC2)N2CCCC3(CCCCC3)C2)c1 (stereo not drawn)	1	1	11	-8	0	45
CCN(CC(=O)NCc1ccc(F)cc1)C(=O)/C=C/c1ccc(S(=O)(=O)N(CC)CC)cc1	-1	·	3	-2	4	8
Cc1cc(/C=C2\SC(=S)N(C)C2=O)c(C)n1-c1ccccc1O	-4	98*	-6	12	2	28
Cc1cc(C)c2nc(NNC(=O)c3ccc(S(=O)(=O)N4CCc5ccccc5C4)cc3)sc2c1	-5	104*	0	87*	22*	59*
COC(=O)[C@H](CC(C)C)N(Cc1ccccc1)S(=O)(=O)N(Cc1ccccc1)[C@@H](CC(C)C)C(=O)OC	·	13	·	121*	·	·
O=C1c2ccccc2C(=O)N1Cc1ccc2c(c1)OCO2	-21	-15	-3	·	0	-1
O=C(CN(c1ccccc1)S(=O)(=O)c1ccccc1)N/N=C/c1ccco1	2	-4	2	-2	0	-9
Cc1[nH]c2ccccc2c1CN1CCC(Cc2ccccc2)CC1	-6	63	60	104*	-1	94*
Cc1cccc(Nc2nc(-c3ccccn3)cs2)n1	-35	45	-20	47	1	59*
COc1ccc(CCNCc2ccc(OCC(=O)N3CCCCC3)c(OC)c2)cc1OC	-3	-16	-4	0	0	57*
CCN(CC)S(=O)(=O)c1cccc(NC(=O)CCNC(=O)NC23CC4CC(CC(C4)C2)C3)c1	-4	28	-5	·	0	3
CN(C)CCN(Cc1ccc(Cl)cc1)c1ccccn1	-15	0	-27	-1	0	6
C=CCNC(=O)O/N=C/c1csc([N+](=O)[O-])c1	-5	-17	8	-13	0	57*
NC(=O)c1ccccc1NC(=O)Nc1ccc(F)c(Cl)c1	-4	11	17	-4	0	-5
Oc1cc(OCc2ccccc2)ccc1-c1[nH]ncc1-c1ccccc1	-10	47	10	5	0	1
CCC(C)[C@H](NC(=O)c1cc2cc(Cl)ccc2n1C)C(=O)N1CCC(C(=O)O)CC1 (stereo partly drawn)	34	-8	8	-3	1	-3
CCC1CSC(Nc2ccc(C(=O)/C=C/c3cccc(C)c3)cc2)=N1 (stereo not drawn)	-25	87*	26	12	1	60*
CC(C)(C)C1CCc2[nH]c3ccccc3c(=O)c2C1 (stereo not drawn)	-8	13	23	10	-1	59*
Cc1ccccc1CN1[C@@H](CC2CCCCC2)COCCS1(=O)=O	21	9	2	-6	2	19
CCN(CC)S(=O)(=O)c1cc(NC(=O)CNc2cccc(S(=O)(=O)N3CCCC3)c2)ccc1C	2	-4	-5	89*	0	0
COC(=O)C(Cc1ccc(OC(=O)c2ccc(C)cc2)cc1)N1Cc2ccccc2C1=O (stereo not drawn)	4	0	1	0	2	-4
COc1ccc(Cl)cc1C(=O)Nc1ccc(NC(C)=O)cc1	12	8	4	1	0	15
SMILES	PolyA inhibitor	CSC inhib	Calb FLC	Beta cell apopt	HIF activator	T cruzi repl
CCN(Cc1cccc(F)c1)C(=O)c1ccc2ccccc2n1	-18	-7	0	-9	2	7
O=C(CCCN1C(=O)S/C(=C/C=C/c2ccccc2)C1=O)Nc1ccc(C(=O)O)cc1	24	5	-25	-8	1	-27
CCCc1ccc(-c2cc(C(=O)Nc3ccc([N+](=O)[O-])cn3)c3ccccc3n2)cc1	-13	1	26	16	1	52
O=C(NC1CCN(Cc2ccccc2)CC1)c1ccc2c(c1)[nH]c(=O)n2Cc1ccc(F)cc1	-10	5	-15	17	0	58*
CCN(CC)c1ccc(/C=C/c2nc3ccccc3s2)cc1	-12	90*	?	-1	-1	27
CCc1ccc(OCC(=O)N(CC)CC)cc1	14	-8	-27	6	0	-8
CCc1ccc(CN(C)CCc2ccccn2)cc1	0	-3	3	-4	0	63*
CCCNc1nc(N)nc(-c2cc(Cl)ccc2OC)n1	34	-6	-12	-5	-1	0
COc1ccc([N+](=O)[O-])cc1NS(=O)(=O)c1cccc(C(=O)OC2CCOC2=O)c1 (stereo not drawn)	·	15	·	-1	·	·
O=C(NNC(=S)NC(=O)C12CC3CC(CC(C3)C1)C2)c1ccncc1	-12	-11	103*	22	0	-2
COc1cc([N+](=O)[O-])cc(/C=N/NC(=O)c2ccc(C)nc2)c1O	-9	13	-6	-13	1	8
C#CCOCCOCCOCCNc1nc(N2CCN(C(=O)CCCCCCCCCCNC(=O)[C@H]([C@@H](C)CC)n3cc(CCCCN=C(N)N)nn3)CC2)nc(N2CCN(C(=O)CCCCCCCCCCNC(=O)[C@H](CCCCN)n3cc(C[C@@H](C)CC)nn3)CC2)n1	·	102*	·	98*	·	·
CC(C)CN1CCC(=O)N([C@H](CO)Cc2ccccc2)CC1	13	-2	1	-4	-2	-20
CC1=C(/C=C/C(C)=C/C=C/C(C)=C/C(=O)Nc2ccc(O)cc2)C(C)(C)CCC1	·	104*	·	-1	·	·
COc1ccc(-c2ccc(OC)c([C@H]3[C@@H]4C=CCC[C@@]4(C)C(=O)N3Cc3ccccc3)c2)cc1OC	16	28	17	5	-1	13
NC(=O)c1sc(-c2ccsc2)cc1NS(=O)(=O)c1ccc(C(F)(F)F)cc1	-12	79*	14	13	-1	-22
O=C(CSc1nc2ccccc2c(=O)[nH]1)Nc1ccc(Br)cc1	10	-5	-7	4	38*	-9
CN1CCN(/N=C/c2ccc(-c3ccc([N+](=O)[O-])cc3Cl)o2)CC1	-9	54	1	-2	0	59*
Cn1cc(CC(=O)N2CCN(c3ccccc3F)CC2)c2ccccc21	-5	-11	-1	·	0	7
Cc1cc(C)n(-c2nc3ccccc3c(=O)n2OCC#N)n1	-16	41	81*	84*	14*	59*
CCCNC(=O)CN1C(=O)COc2ccc(S(=O)(=O)N3CC(C)CC(C)C3)cc21 (stereo not drawn)	5	-6	5	-5	-1	5
